pEC50, pIC50, pKi: −log10 of the molar value. Calls of active or inactive are those of the source. The calls are words filed in the database; no cut-off is given here.
What was measured:
[1] = biological target: T1, Cathepsin B (Homo sapiens, UniProt P07858); assay: Inhibition of human recombinant Cathepsin B assessed remaining activity using Z-FR-AMC as substrate incubated for 30 mins by fluorometric assay
Outline: (§1)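 Recombinant human cathepsins: L, B, V and K at 1.11 nM, S at 4.44 nM. Each was preincubated 30 min at 25 °C with 3333 to 0.006 nM compound. Z-FR-AMC was added at 40 μM final. AMC release rate over 0–30 min was compared with DMSO (ex/em 360/460). IC50 from four technical replicates.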

[2] = biological target: T2, Cathepsin L2 (Homo sapiens, UniProt O60911); assay: Inhibition of human recombinant Cathepsin V assessed remaining activity using Z-FR-AMC as substrate incubated for 30 mins by fluorometric assay; outline: as §1
T2 sequence (O60911 whole entry): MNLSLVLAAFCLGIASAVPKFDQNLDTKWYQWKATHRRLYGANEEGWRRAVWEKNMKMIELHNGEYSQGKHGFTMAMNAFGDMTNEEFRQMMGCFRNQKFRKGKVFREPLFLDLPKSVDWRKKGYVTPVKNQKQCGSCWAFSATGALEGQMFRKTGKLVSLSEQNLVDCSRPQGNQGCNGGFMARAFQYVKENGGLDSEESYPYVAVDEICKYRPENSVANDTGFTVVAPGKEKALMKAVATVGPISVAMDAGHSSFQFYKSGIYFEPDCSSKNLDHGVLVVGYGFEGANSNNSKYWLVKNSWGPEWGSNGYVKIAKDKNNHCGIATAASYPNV

[3] = biological target: Cathepsin S (Homo sapiens, UniProt P25774); assay: Inhibition of human recombinant Cathepsin S assessed remaining activity using Z-FR-AMC as substrate incubated for 30 mins by fluorometric assay; outline: as §1
[4] = biological target: T3, Cathepsin K (Homo sapiens, UniProt P43235); assay: Inhibition of human recombinant Cathepsin K assessed remaining activity using Z-FR-AMC as substrate incubated for 30 mins by fluorometric assay; outline: as §1
T3 sequence (P43235 whole entry): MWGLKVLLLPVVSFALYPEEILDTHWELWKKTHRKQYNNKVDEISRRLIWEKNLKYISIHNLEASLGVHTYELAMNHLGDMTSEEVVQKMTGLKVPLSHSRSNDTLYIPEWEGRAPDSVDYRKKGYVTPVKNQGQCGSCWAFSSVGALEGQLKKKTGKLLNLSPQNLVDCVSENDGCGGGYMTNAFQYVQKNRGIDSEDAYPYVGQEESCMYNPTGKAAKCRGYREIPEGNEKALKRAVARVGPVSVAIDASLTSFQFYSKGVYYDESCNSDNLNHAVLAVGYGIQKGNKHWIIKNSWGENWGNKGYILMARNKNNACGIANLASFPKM

[5] = tested on: SARS-CoV-2; assay: Antiviral activity against SARS-CoV-2 infected in African green monkey Vero E6 cells assessed as inhibition of viral infection pre incubated for 30 minutes followed by viral infection and measured after 72 hrs by Nucblue dye based fluorometric analysis; type: functional, organism-based; details: Severe acute respiratory syndrome coronavirus 2, Vero C1008
[6] = biological target: T4, Procathepsin L (Homo sapiens, UniProt P07711); assay: Inhibition of human recombinant Cathepsin L assessed as Kinact using Z-FR-AMC as substrate inubated for 30 mins by fluorometric assay
Outline: (§2)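 Human CatL, human CatB or mouse CatL at 1 nM, at 25 °C in pH 5.5 Na acetate/DTT/EDTA/NaCl buffer. Reactions held 40 μM Z-FR-AMC and 555.56 to 0.01 nM compound, in quadruplicate. Product formation was measured at 6 min intervals for 1 h and normalized to DMSO wells. kobs came from inactivation curves. kinact and KIapp were obtained by nonlinear regression of kobs = kinact[I]/(KIapp + [I]); their ratio was then calculated.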
Target sequence in this assay (P07711 114-333 limits assumed): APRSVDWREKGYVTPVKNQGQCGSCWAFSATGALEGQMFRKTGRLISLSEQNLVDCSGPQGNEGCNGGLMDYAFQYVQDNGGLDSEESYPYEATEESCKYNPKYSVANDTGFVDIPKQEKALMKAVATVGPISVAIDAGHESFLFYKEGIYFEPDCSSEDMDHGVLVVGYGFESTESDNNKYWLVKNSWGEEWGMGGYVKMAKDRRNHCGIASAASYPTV

[7] = biological target: T1, Cathepsin B; assay: Inhibition of human recombinant Cathepsin B assessed as Kinact using Z-FR-AMC as substrate inubated for 30 mins by fluorometric assay
[8] = biological target: T5, Procathepsin L (Mus musculus) (UniProt P06797); assay: Inhibition of mouse Cathepsin L assessed as Kinact using Z-FR-AMC as substrate inubated for 30 mins by fluorometric assay; outline: as §2
T5 sequence (whole entry): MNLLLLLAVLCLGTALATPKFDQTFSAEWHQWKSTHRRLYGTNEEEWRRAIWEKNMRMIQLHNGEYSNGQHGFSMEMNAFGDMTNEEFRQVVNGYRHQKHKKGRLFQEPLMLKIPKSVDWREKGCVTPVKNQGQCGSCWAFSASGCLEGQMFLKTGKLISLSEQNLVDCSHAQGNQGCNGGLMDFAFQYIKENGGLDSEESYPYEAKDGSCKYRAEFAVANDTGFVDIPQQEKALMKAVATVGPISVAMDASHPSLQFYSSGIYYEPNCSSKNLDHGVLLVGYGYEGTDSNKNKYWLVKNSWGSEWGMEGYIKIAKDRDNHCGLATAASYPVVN

[9] = biological target: T4, Procathepsin L; assay: Inhibition of human recombinant Cathepsin L assessed as Apparent inhibition constant using Z-FR-AMC as substrate […] by fluorometric assay; details: read-out: Ki(app)
Target sequence in this assay (P07711 whole entry): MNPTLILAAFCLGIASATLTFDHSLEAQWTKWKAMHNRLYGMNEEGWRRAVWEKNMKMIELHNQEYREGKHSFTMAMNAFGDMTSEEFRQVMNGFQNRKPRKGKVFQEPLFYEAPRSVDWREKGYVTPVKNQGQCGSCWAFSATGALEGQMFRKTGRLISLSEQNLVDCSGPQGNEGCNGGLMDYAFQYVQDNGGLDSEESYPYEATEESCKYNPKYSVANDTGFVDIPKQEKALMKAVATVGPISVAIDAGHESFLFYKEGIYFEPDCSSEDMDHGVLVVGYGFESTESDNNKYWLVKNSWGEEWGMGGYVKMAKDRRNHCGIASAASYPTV

[10] = biological target: T1, Cathepsin B; assay: Inhibition of human recombinant Cathepsin B assessed as Apparent inhibition constant using Z-FR-AMC as substrate inubated for 30 mins by fluorometric assay; details: read-out: Ki(app); outline: as §2
[11] = biological target: T6, Procathepsin L (Mus musculus, UniProt P06797); assay: Inhibition of mouse Cathepsin L assessed as Apparent inhibition constant using Z-FR-AMC as substrate inubated for 30 mins by fluorometric assay; details: read-out: Ki(app); outline: as §2
T6 sequence (P06797 whole entry): T5 sequence (whole entry)

[12] = biological target: T5, Procathepsin L (Mus musculus); assay: Inhibition of mouse Cathepsin L assessed as ratio of Kinact/Kiapp using Z-FR-AMC as substrate inubated for 30 mins by fluorometric assay; outline: as §2
[13] = tested on: Vero C1008; assay: Cytotoxicity against cells African green monkey Vero E6 cells incubated for 24 to 72 hrs by alamar blue assay; type: toxicity, cell-based; details: chlorocebus sabaeus, time 24-72 hrs
Outline: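 VeroE6 cells in DMEM with 10% FCS were seeded at 5 × 10^4 per well. After adherence, cells were given varying compound concentrations for 24 or 72 h at 37 °C, 5% CO2. Alamar Blue HS was added for a further 2–4 h. Viability was read as fluorescence at ex/em 560/590 nm.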

[14] = tested on: SARS-CoV-2; assay: Anti viral activity against SARS-CoV-2 infected in African green monkey veroE6 assessed as reduction in viral load; type: functional, Severe acute respiratory syndrome coronavirus 2, Vero E6
[15] = biological target: T1, Cathepsin B; assay: Inhibition of recombinant human Cathepsin B in African green monkey Vero E6 using Z-Phe-Arg-AMC as substrate for 30 mins by fluorometric assay; type: cell-based
Outline: (§3)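 VeroE6 or A549 cells were lysed by sonication in 50 mM MES pH 6.0 with AEBSF, pepstatin A, EDTA and DTT; protein was quantified by BCA. An equal volume of 50 μM Z-Phe-Arg-AMC was then added. Activity was normalized to 0.2% DMSO wells.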

[16] = biological target: T1, Cathepsin B; assay: Inhibition of recombinant human Cathepsin B expressed in huamn A549 using Z-Phe-Arg-AMC as substrate incubated for 30 mins by fluorometric assay; outline: as §3
[17] = tested on: SARS-CoV-2; assay: Antiviral activity against SARS-CoV-2 infected in human HEK293 cells expressing TMPRSS2 as inhibition of viral entry; type: functional, organism-based; details: Severe acute respiratory syndrome coronavirus 2
[18] = tested on: SARS-CoV-2; assay: Antiviral activity against SARS-CoV-2 infected in African green monkey Vero E6 cells assessed as inhibition of viral entry at 0.5 uM pretreated for 30 mins with cells followed by viral infection and measured after 24 hrs post infection by Alexa Fluor 488 and Hoechst dye based fluorescence microscopy; type: functional, organism-based; details: Severe acute respiratory syndrome coronavirus 2
[19] = biological target: T4, Procathepsin L; assay: Binding affinity to Cathepsin L in African green monkey VeroE6 cell lysates assessed as covalent adducts by quantitative mass spectrometry; type: subcellular; details: Vero E6
Outline: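 VeroE6 cells at 80–90% confluence were treated with 10 μM compound for 1 h in triplicate, washed with DPBS, and lysed in 4% sodium deoxycholate buffer. Lysates were digested to peptides and analysed by nanoflow LC-MS/MS. Covalent CatL adducts were identified by targeted MS/MS at 1% FDR.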
Target sequence in this assay (P07711 114-333 limits assumed): as the sequence (P07711 114-333 limits assumed) above

[20] = tested on: SARS-CoV-2; assay: Antiviral activity against SARS-CoV-2 infected in human MRC5 cells expressing ACE2/TMPRSS2 assessed as inhibition of viral entry at 32 uM; type: functional, organism-based; details: Severe acute respiratory syndrome coronavirus 2
[21] = biological target: T4, Procathepsin L; assay: Inhibition of recombinant human Cathepsin L in African green monkey Vero E6 at 20 uM using Z-Phe-Arg-AMC as substrate for 30 mins by fluorometric assay; type: cell-based; outline: as §3
Target sequence in this assay (P07711 114-333 limits assumed): as above

[22] = tested on: SARS-CoV-2; assay: Antiviral activity against SARS-CoV-2 infected in Vero E6 cells assessed as inhibition of viral entry at 0.5 uM and measured after 24 hrs post infection by Alexa Fluor 488 and Hoechst dye based fluorescence microscopy; type: functional, organism-based; details: Severe acute respiratory syndrome coronavirus 2
[23] = tested on: SARS-CoV-2; assay: Synergistic antiviral activity against SARS-CoV-2 infected in human HEK293 cells expressing TMPRSS2 as inhibition of viral entry in presence of Na-famostat mesylate; type: functional, organism-based; details: Severe acute respiratory syndrome coronavirus 2
[24] = biological target: T4, Procathepsin L; assay: Inhibition of human recombinant Cathepsin L assessed as ratio of Kinact/Kiapp using Z-FR-AMC as substrate inubated for 30 mins by fluorometric assay
Target sequence in this assay (P07711 114-333 limits assumed): as above

[25] = biological target: T1, Cathepsin B; assay: Inhibition of human recombinant Cathepsin B assessed as ratio of Kinact/Kiapp using Z-FR-AMC as substrate inubated for 30 mins by fluorometric assay; outline: as §2
[26] = biological target: T4, Procathepsin L; assay: Inhibition of human recombinant Cathepsin L assessed enzyme activity using Z-FR-AMC as substrate at 416 nM incubated for 30 mins by fluorometric assay
Outline: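 Recombinant human CatL at 50 pM was incubated with 416 nM compound for […] at 25 °C in 50 mM Na acetate pH 5.5, 5 mM DTT, 0.01% BSA, 1 mM EDTA. An equal volume of 5 μM Z-FR-AMC was then added. Fluorescence was read at 360/460 nm in triplicate wells and normalized to DMSO vehicle wells.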
Target sequence in this assay (P07711 114-333 limits assumed): as above

Sequence of Cathepsin S (P25774 whole entry): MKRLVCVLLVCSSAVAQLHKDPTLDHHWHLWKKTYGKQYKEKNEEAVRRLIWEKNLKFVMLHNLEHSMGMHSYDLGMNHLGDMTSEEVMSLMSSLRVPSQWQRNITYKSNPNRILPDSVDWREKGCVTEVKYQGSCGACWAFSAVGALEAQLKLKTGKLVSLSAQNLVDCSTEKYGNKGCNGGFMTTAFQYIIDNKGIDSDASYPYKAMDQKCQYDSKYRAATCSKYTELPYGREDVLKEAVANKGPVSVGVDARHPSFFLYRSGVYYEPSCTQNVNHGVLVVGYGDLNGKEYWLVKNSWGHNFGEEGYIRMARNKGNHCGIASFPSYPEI

CC[C@H](C)[C@@H](C(=O)O[C@@H](CC(C)C)C(=O)N[C@@H](CC(C)C)C(=O)N[C@@H](C)/C=C/C(=O)N1C(=O)C=C(OC)[C@@H]1C)N(C)C [GALLINAMIDE A]
pIC50 [1]: 8.13
pIC50 [2]: 6.16
pIC50 [3]: 9.44
pIC50 [4]: 7.10
pEC50 [5]: 7.55
Kinact [6]: 4.75 10^-3/s
Kinact [7]: 6.27 10^-4/s
Kinact [8]: 5.69 10^-3/s
pKi [9]: 8.10
pKi [10]: 6.93
pKi [11]: 8.28
Ratio [12]: 1.07 10^6/s/M
CC50 [13]: > 100000 nM
IC90 [14]: 88 nM
inhibition [15]: Active
inhibition [16]: Active
Activity [17]: Active
Activity [18]: Active
Activity [19]: Active
Activity [20]: Active
inhibition [21]: Active
Activity [22]: Active
Activity [23]: Active

COC1=CC(=O)N(C(=O)/C=C/[C@H](C)NC(=O)[C@H](CCc2ccccc2)NC(=O)[C@H](CC2CCCCC2)NC(=O)[C@H](C(C)C)N(C)C)[C@H]1Cc1c[nH]c2ccccc12
pIC50 [1]: 7.32
pIC50 [2]: 6.73
pIC50 [3]: 7.22
pIC50 [4]: 6.66
pEC50 [5]: 6.77
Kinact [6]: 5.87 10^-3/s
Kinact [7]: 3.35 10^-3/s
Kinact [8]: 2.24 10^-3/s
pKi [10]: 6.46
pKi [11]: 7.78
Ratio [24]: 1.89 10^5/s/M
Ratio [25]: 9.65 10^3/s/M
Ratio [12]: 1.36 10^5/s/M
CC50 [13]: > 100000 nM
Activity [20]: Active

COC1=CC(=O)N(C(=O)/C=C/[C@H](C)NC(=O)[C@H](CC(C)C)NC(=O)[C@H](CC2CCCCC2)NC(=O)C2CCN(C)CC2)[C@H]1Cc1c[nH]c2ccccc12
pIC50 [1]: 9.56
pIC50 [2]: 7.69
pIC50 [3]: 9.52
pIC50 [4]: 9.21
pEC50 [5]: 5.22
Kinact [6]: 3.47 10^-3/s
Kinact [7]: 2.09 10^-2/s
Kinact [8]: 8.56 10^-3/s
pKi [9]: 7.74
pKi [10]: 6.06
pKi [11]: 7.53
Ratio [24]: 1.93 10^5/s/M
Ratio [25]: 2.43 10^4/s/M
Ratio [12]: 2.92 10^5/s/M
CC50 [13]: > 100000 nM

COC1=CC(=O)N(C(=O)/C=C/[C@H](CCc2ccccc2)NC(=O)[C@H](CC(C)C)NC(=O)[C@H](CC(C)C)NC(=O)[C@H](C(C)C)N(C)C)[C@H]1Cc1c[nH]c2ccccc12
pIC50 [1]: 9.83
pIC50 [2]: 6.38
pIC50 [3]: 9.65
pIC50 [4]: 8.82
pEC50 [5]: 6.04
Kinact [6]: 9.85 10^-3/s
Kinact [7]: 1.89 10^-3/s
Kinact [8]: 9.6 10^-3/s
pKi [9]: 7.93
pKi [10]: 6.62
pKi [11]: 8.38
Ratio [24]: 8.35 10^5/s/M
Ratio [25]: 7.94 10^3/s/M
Ratio [12]: 2.31 10^6/s/M
CC50 [13]: > 100000 nM

COC1=CC(=O)N(C(=O)/C=C/[C@H](C)NC(=O)[C@H](CC(C)C)NC(=O)[C@H](CC(C)C)NC(=O)C2CCN(C)CC2)[C@H]1Cc1c[nH]c2ccccc12
pIC50 [1]: 9.38
pIC50 [2]: 7.20
pIC50 [3]: 10.83
pIC50 [4]: 7.75
pEC50 [5]: < 5.30
Kinact [6]: 8.34 10^-3/s
Kinact [7]: 1.7 10^-2/s
Kinact [8]: 3.19 10^-3/s
pKi [10]: 6.07
pKi [11]: 8.40
Ratio [24]: 2.9 10^5/s/M
Ratio [25]: 1.99 10^4/s/M
Ratio [12]: 8.06 10^5/s/M
CC50 [13]: > 100000 nM

COC1=CC(=O)N(C(=O)/C=C/[C@H](C)NC(=O)[C@H](CC(C)C)NC(=O)[C@H](Cc2ccccc2)NC(=O)[C@H](CC(C)C)N(C)C)[C@H]1Cc1c[nH]c2ccccc12
inhibition [26]: 90%

From ChEMBL document CHEMBL5154645, “Potent Anti-SARS-CoV-2 Activity by the Natural Product Gallinamide A and Analogues via Inhibition of Cathepsin L” (J Med Chem, 2022)
